Experiments:
[1] = Competitive inhibition of Streptococcus pneumoniae ASADH using aspartyl semialdehyde as substrate using Dixon plot analysis
How it was run: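 Recombinant S. pneumoniae enzyme, reverse reaction read as NADPH rise at 340 nm, room temperature. Buffer: 120 mM CHES pH 8.6, 200 mM KCl, 20% DMSO for DMSO-soluble inhibitors. Substrates: 1 mM ASA, 1.5 mM NADP, 20 mM phosphate. Enzyme added last; inhibitor serially diluted. Initial velocities fitted to Dixon equation assuming competition with ASA.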

[2] = Competitive inhibition of Vibrio cholerae ASADH using aspartyl semialdehyde as substrate by Dixon plot analysis
How it was run: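 Recombinant V. cholerae ASADH, reverse reaction, room temperature, in 120 mM CHES pH 8.6, 200 mM KCl and 20% DMSO. Final levels: ASA 1 mM, NADP 1.5 mM, phosphate 20 mM. Enzyme added to start; inhibitor serially diluted across wells. NADPH rise read at 340 nm; initial velocities fitted to Dixon equation assuming ASA-competitive inhibition to give Ki.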

[3] = Competitive inhibition of Vibrio cholerae ASADH using different concentration of aspartyl semialdehyde as substrate by spectrophotometry
How it was run: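 Recombinant V. cholerae ASADH, reverse reaction at room temperature in 120 mM CHES pH 8.6, 200 mM KCl, 20% DMSO, with NADP and phosphate. ASA varied at several fixed inhibitor concentrations. NADPH formation read at 340 nm; initial-rate data fitted to standard inhibition-type models.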

SMILES	Ki [1]	Ki [2]	Ki [3]
COC(=O)c1ccc(C(=O)OC)nc1	> 20000 µM	–	–
CCn1c(=O)n(CC)c2cc([N+](=O)[O-])ccc21	> 4000 µM	–	–
O=C1NC(=O)c2cc([N+](=O)[O-])ccc21	3300 µM	2600 µM	–
O=C(O)c1ccc([N+](=O)[O-])cn1	1200 µM	2100 µM	–
COC(=O)c1ccc([N+](=O)[O-])cn1	> 20000 µM	–	–
O=C1NC(=O)c2cc([N+](=O)[O-])c(Cl)cc21	150 µM	180 µM	197 µM
CN1C(=O)c2ccc([N+](=O)[O-])cc2C1=O	890 µM	1100 µM	–
CCN1C(=O)c2ccc([N+](=O)[O-])cc2C1=O	> 4000 µM	–	–
O=c1[nH]c2ccc([N+](=O)[O-])cc2[nH]1	400 µM	1100 µM	–
Cn1c(=O)n(C)c2cc([N+](=O)[O-])ccc21	86 µM	> 130 µM	24 µM
O=C(O)c1cc(C(=O)O)cc(C(=O)Nc2ccc([N+](=O)[O-])cc2)c1	110 µM	180 µM	–
COC(=O)c1cc(C(=O)Nc2ccc([N+](=O)[O-])cc2)cc(C(=O)OC)c1	> 20000 µM	–	–
O=C(O)c1ccc(C(=O)O)nc1 [PYRIDINE-2,5-DICARBOXYLIC ACID]	690 µM	1200 µM	–
